This is an account of results in ChEMBL document CHEMBL1132373, “Synthesis, opioid receptor binding, and biological activities of naltrexone-derived pyrido- and pyrimidomorphinans” (J Med Chem, 1999).

For assay [1], the target named is Mu-type opioid receptor (Cavia porcellus) (UniProt P97266). The assay is described as follows: Opioid antagonist potency against […] mu-opioid receptor from guinea pig ileum(GPI). The assay is classed as functional, tissue-based. In short, it runs like this: (§1)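 Longitudinal muscle-myenteric plexus strips from male Hartley guinea pigs (250-500 g), 37 °C oxygenated Krebs, 1 g tension, 0.1 Hz, 0.4 ms pulses. Preincubated 30 min with 1 µM compound, washed 30 min, cumulative PL-017 curve repeated. Ke = [antagonist]/(IC50 ratio - 1); IC50 from 2-4 tissues.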

The target in assay [2] is Delta-type opioid receptor (Rattus norvegicus, UniProt P33533). In words: Binding affinity for Opioid receptor delta 1 was determined by inhibition of binding of [3H]DADLE (1.3-2.0 nM) to rat brain membranes. The assay is classed as cell membranes, Membrane. In short, it runs like this: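 Rat brain membranes prepared daily (homogenised in ice-cold 10 mM Tris-HCl pH 7.0, centrifuged twice at 30000g). [3H]DADLE (2 nM) incubated 2 h at 25 °C in 50 mM Tris-HCl pH 7.4 with 100 mM choline chloride, 3 mM MnCl2, 100 nM DAMGO blocking mu sites, protease inhibitors. Nonspecific: 20 µM levallorphan. 8-10 drug concentrations, duplicate; Ki = IC50/(1+[L]/Kd).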

For assay [3], the species on record is Cavia porcellus. In words: Selectivity ratio of binding affinity towards kappa of guinea pig brain membrane to delta receptors of rat brain membranes. The assay is classed as cell membranes.
Assay [4] has as its target Kappa-type opioid receptor (Cavia porcellus, UniProt P41144). The assay is described as follows: Binding affinity for Opioid receptor kappa 1 was determined by inhibition of binding of [3H]U-69593 (1.2-2.2 nM) to guinea pig brain membranes. Also on record: species or system Membrane. In short, it runs like this:
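Guinea pig brain membranes prepared daily, washed twice at 30000g. [3H]U69,593 (2 nM) incubated 2 h at 25 °C in 50 mM Tris-HCl pH 7.4 with 1 µg/mL captopril and protease inhibitors. Nonspecific binding with 1 µM U69,593. 8-10 drug concentrations, twice; Ki = IC50/(1+[L]/Kd).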

Assay [5] deals with Opioid receptors; mu & delta (Rattus norvegicus) (UniProt P33533+P33535). In words: Selectivity ratio of binding affinity towards mu to delta receptors of rat brain membranes. The assay is classed as cell membranes. To be noted: Membrane.
The target of assay [6] is Mu-type opioid receptor (Cavia porcellus) (UniProt P97266). In words: Antagonist potency against mu opioid receptor in guinea pig ileum (GPI) using […]. The assay is classed as functional, tissue-based. An outline of the steps: as §1
The species entered for assay [7] is Cavia porcellus. The assay is described as follows: Inhibition of contraction (agonistic activity) of guinea pig ileum(GPI) at 1 uM concentration. The assay is classed as functional. In short, it runs like this:
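Guinea pig ileum longitudinal muscle strips, 37 °C oxygenated Krebs, 1 g tension, 0.1 Hz, 0.4 ms pulses, supramaximal voltage.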

The species named for assay [8] is Cavia porcellus. The assay is described as follows: Selectivity ratio of binding affinity towards mu of […] preparations. The assay is classed as tissue-based.
Assay [9] has as its target Mu-type opioid receptor (Rattus norvegicus, UniProt P33535). The assay is described as follows: Binding affinity for Opioid receptor mu 1 was determined by inhibition of binding of [3H]DAMGO (1.4-3 nM) to rat brain membranes. The assay is classed as cell membranes, Membrane. In short, it runs like this: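 Rat brain membranes prepared daily, washed twice at 30000g. Labelled with [3H]DAMGO (1-3 nM), 2 h at 25 °C in 50 mM Tris-HCl pH 7.4 plus protease inhibitor cocktail. Nonspecific binding with 20 µM levallorphan. Test drug at 8-10 concentrations, run twice; Ki from IC50 via Ki = IC50/(1+[L]/Kd).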

The target in assay [10] is Delta-type opioid receptor (Mus musculus) (UniProt P32300). In words: (§2) Antagonist potency measured as Ke = [antagonist]/(IC50 ratio-1) against delta opioid receptor from mouse vas deferens (MVD) using DPDPE. The assay is classed as functional. In short, it runs like this: (§3)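 Vas deferens from male ICR mice (25-40 g) in 37 °C oxygenated magnesium-free Krebs, 0.5 g tension, field-stimulated 0.1 Hz, 2-ms pulses. Compound 1 µM for 30 min, washout 30 min, cumulative DPDPE curve repeated. Ke = [antagonist]/(IC50 ratio - 1); IC50 from 2-4 tissues, n ≥ 3, nonlinear least squares.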

Assay [11] shares this target. The assay is described as follows: Antagonist potency against delta opioid receptor in mouse vas deferens (MVD) using DPDPE. The assay is classed as functional, tissue-based. An outline of the steps:
as §3

For assay [12], the species on record is Mus musculus. The assay is described as follows: Inhibition of contraction (agonistic activity) of mouse vas deferens (MVD) at 1 uM concentration. The assay is classed as functional.
In assay [13] the target is Delta-type opioid receptor (Mus musculus) (UniProt P32300).
Assay [14] concerns the target Delta-type opioid receptor (Mus musculus, UniProt P32300). The description is as §2. The assay is classed as functional. An outline of the steps:
as §3

Kappa-type opioid receptor, sequence (P41144 whole entry): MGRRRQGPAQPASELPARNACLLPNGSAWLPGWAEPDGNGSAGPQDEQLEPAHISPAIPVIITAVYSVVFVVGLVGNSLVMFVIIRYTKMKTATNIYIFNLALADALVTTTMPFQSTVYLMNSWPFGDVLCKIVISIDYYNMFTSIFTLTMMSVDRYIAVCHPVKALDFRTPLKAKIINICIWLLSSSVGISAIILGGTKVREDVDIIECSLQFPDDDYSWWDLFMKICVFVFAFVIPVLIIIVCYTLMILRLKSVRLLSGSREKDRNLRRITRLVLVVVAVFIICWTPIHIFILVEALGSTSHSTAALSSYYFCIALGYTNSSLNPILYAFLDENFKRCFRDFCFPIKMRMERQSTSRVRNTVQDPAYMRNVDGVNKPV
Mu-type opioid receptor (Cavia porcellus), sequence (P97266 whole entry): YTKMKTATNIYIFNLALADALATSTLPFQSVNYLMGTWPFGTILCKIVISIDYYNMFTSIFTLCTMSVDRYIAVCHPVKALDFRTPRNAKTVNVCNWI
Delta-type opioid receptor (Mus musculus), sequence (P32300 whole entry): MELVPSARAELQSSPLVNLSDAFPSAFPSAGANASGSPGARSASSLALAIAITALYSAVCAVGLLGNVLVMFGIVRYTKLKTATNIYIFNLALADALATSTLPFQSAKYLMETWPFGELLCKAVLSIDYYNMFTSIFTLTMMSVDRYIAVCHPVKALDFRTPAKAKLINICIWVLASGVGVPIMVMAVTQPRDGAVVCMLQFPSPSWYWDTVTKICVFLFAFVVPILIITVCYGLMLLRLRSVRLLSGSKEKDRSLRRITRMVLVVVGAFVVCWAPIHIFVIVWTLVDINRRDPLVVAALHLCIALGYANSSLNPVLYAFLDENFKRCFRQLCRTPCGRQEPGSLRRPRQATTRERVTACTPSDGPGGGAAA
Mu-type opioid receptor, sequence (P33535 whole entry): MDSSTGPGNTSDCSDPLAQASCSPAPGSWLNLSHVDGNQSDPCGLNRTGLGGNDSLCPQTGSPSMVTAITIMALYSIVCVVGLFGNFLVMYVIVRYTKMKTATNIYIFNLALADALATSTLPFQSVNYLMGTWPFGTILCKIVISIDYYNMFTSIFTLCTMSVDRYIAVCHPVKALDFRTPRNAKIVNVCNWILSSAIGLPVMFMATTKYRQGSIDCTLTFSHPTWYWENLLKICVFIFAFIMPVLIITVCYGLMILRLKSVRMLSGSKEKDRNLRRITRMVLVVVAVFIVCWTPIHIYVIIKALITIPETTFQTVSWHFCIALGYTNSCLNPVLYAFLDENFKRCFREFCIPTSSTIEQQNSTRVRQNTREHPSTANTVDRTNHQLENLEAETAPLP
Opioid receptors; mu & delta (Rattus norvegicus), sequence (P33533 whole entry, looked up): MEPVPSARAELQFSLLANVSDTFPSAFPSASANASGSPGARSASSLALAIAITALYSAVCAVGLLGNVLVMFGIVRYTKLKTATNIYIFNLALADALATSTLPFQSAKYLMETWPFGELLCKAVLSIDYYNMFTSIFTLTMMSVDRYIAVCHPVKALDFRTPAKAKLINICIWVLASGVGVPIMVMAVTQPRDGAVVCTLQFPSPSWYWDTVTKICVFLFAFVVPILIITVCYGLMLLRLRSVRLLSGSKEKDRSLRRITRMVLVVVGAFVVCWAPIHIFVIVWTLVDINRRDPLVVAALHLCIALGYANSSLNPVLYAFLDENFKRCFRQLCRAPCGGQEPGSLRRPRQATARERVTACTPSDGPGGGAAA
Opioid receptors; mu & delta (Rattus norvegicus), sequence (P33535 whole entry, looked up): as the sequence (P33535 whole entry) above
Delta-type opioid receptor (Rattus norvegicus, UniProt P33533), sequence (P33533 whole entry): as the sequence (P33533 whole entry, looked up) above
Delta-type opioid receptor (Mus musculus, UniProt P32300), sequence (P32300 whole entry): as the sequence (P32300 whole entry) above

For `Oc1ccc2c3c1O[C@H]1c4nc(-c5ccccc5)ncc4C[C@@]4(O)[C@@H](C2)N(CC2CC2)CC[C@]314`, the Ke is 30 nM in assay [1] and 75 nM in assay [10]. For the same molecule, the inhibition constant Ki (in general, a dissociation constant, usually derived from enzyme kinetics or from competition with a known ligand) in assay [2] was found to be 16 nM; in assay [4] it was 11 nM; in assay [9], 22 nM. The results for the Selectivity ratio in [3], in assay [5] and in assay [8] were 0.7, 1.4 and 0.4, respectively. Moreover, the IC50 ratio was 34.1 in assay [6] and 14.3 in assay [11]. This molecule displayed an IC50 in assay [7] (Cavia porcellus, Ileum) of 4 nM.
As to `Oc1ccc2c3c1O[C@H]1c4[nH]c5ccccc5c4C[C@@]4(O)[C@@H](C2)N(CC2CC2)CC[C@]314` [NALTRINDOLE], the Ke in assay [1] is 43 nM. Further, the figures for the “Percent inhibition of contraction at 1 uM” value (“Percent inhibition” below) in assay [12] and in assay [7] were 16% and 18%, respectively.
The molecule `Oc1ccc2c3c1O[C@H]1c4ncccc4C[C@@]4(O)[C@@H](C2)N(CC2CC2)CC[C@]314` yielded a Ke in assay [13] of 37 nM. For the same molecule, the Ki in [2] is 0.78 nM; in [4] it was 8.8 nM; in [9] it was 1.5 nM. Also, the Selectivity ratio in [3] came to 11; in [5] it was 1.9; in assay [8], 4.4. In addition, the IC50 ratio in assay [6] worked out at 7.08. Further, the inhibition at 1 µM in assay [12] and in assay [7] was 0% in each case.
As for `Oc1ccc2c3c1O[C@H]1c4nc(-c5ccccc5)nc(-c5ccccc5)c4C[C@@]4(O)[C@@H](C2)N(CC2CC2)CC[C@]314`, the Ke in assay [1] came to 560 nM; in assay [10] it was 150 nM. Also, the Ki came to 344 nM in assay [2], 2540 nM in assay [4] and 1170 nM in [9]. Also, the Selectivity ratio is 7.4 in assay [3], 3.4 in assay [5] and 3.7 in assay [8]. Moreover, the figures for the IC50 ratio in [6] and in assay [11] were 2.8 and 7.63, respectively.
With `Oc1ccc2c3c1O[C@H]1c4ncncc4C[C@@]4(O)[C@@H](C2)N(CC2CC2)CC[C@]314`, the Ke amounted to 150 nM in assay [1] and 75 nM in [10]. Further, the Ki in assay [2] is 3.5 nM; in assay [4], 6.24 nM; in [9], 4.15 nM. Also, the figures for the Selectivity ratio in assay [3], in [5] and in assay [8] were 1.8, 1.2 and 2, respectively. Besides, the IC50 ratio worked out at 7.52 in [6] and 14.4 in assay [11].
In the case of `Oc1ccc2c3c1O[C@H]1c4nc(-c5ccccc5)cc(-c5ccccc5)c4C[C@@]4(O)[C@@H](C2)N(CC2CC2)CC[C@]314`, the results for the Ki in assay [2], in [4] and in assay [9] were 86 nM, 2120 nM and 652 nM, respectively. Moreover, the Selectivity ratio in assay [3] amounted to 25; in assay [5], 7.6. Moreover, in assay [10], the Ke amounted to 49 nM. Besides, in [11], the IC50 ratio is 21.2.
Take `Oc1ccc2c3c1O[C@H]1c4nc(-c5ccccc5)ccc4C[C@@]4(O)[C@@H](C2)N(CC2CC2)CC[C@]314`: the Ke in [1] stood at 88 nM; in assay [10] it was 25 nM. Besides, the Ki is 1.76 nM in assay [2], 18.4 nM in assay [4] and 11 nM in [9]. For the same molecule, the Selectivity ratio in assay [3] worked out at 10; in assay [5], 6.3; in assay [8], 3.5. For the same molecule, the IC50 ratio in assay [6] worked out at 12.4; in [11], 41.1.
In the case of `Cc1cc(-c2ccccc2)c2c(n1)C1Oc3c(O)ccc4c3[C@@]13CCN(CC1CC1)[C@H](C4)[C@]3(O)C2` (some centres undefined), the Ki worked out at 125 nM in [2], 677 nM in assay [4] and 154 nM in [9]. In addition, the Selectivity ratio in assay [3] is 5.4; in assay [5] it was 1.2. Moreover, the IC50 in [12] (Mus musculus) was 1.2 nM; in assay [7] (Cavia porcellus, Ileum) it was 5.4 nM.
In the case of `Oc1ccc2c3c1O[C@H]1c4nc(Cc5ccccc5)nc(-c5ccccc5)c4C[C@@]4(O)[C@@H](C2)N(CC2CC2)CC[C@]314`, the Ke in [1] came out at 44 nM; in [10] it was 260 nM. The values for the Ki in [2], in assay [4] and in assay [9] were 100 nM, 1270 nM and 233 nM, respectively. The Selectivity ratio in assay [3] turned out to be 13; in assay [5], 2.3; in assay [8] it was 0.17. Besides, the IC50 ratio came out at 23.8 in assay [6] and 4.8 in assay [11]. Besides, the IC50 stood at 11.7% in assay [12] and 14% in [7].
On to `Oc1ccc2c3c1O[C@H]1c4nc5ccccc5c(-c5ccccc5)c4C[C@@]4(O)[C@@H](C2)N(CC2CC2)CC[C@]314`, for which the Ki worked out at 73 nM in assay [2], 272 nM in assay [4] and 308 nM in assay [9]. Besides, the Selectivity ratio turned out to be 3.7 in [3] and 4.2 in assay [5].
As for `Oc1ccc2c3c1OC1c4nccc(-c5ccccc5)c4C[C@@]4(O)[C@@H](C2)N(CC2CC2)CC[C@]314` (some centres undefined), the Ke in assay [1] was found to be 190 nM; in assay [10], 51 nM. For the same molecule, the Ki came out at 73 nM in assay [2], 264 nM in [4] and 191 nM in [9]. Also, the Selectivity ratio in [3] came out at 3.6; in assay [5], 2.6; in assay [8], 3.7. Further, the IC50 ratio in [6] was determined as 6.21; in assay [11], 20.5. In addition, the results for the “Percent inhibition” value in assay [12] and in [7] were 31% and 14.8%, respectively.
As to `Cc1nc(-c2ccccc2)c2c(n1)C1Oc3c(O)ccc4c3[C@@]13CCN(CC1CC1)[C@H](C4)[C@]3(O)C2` (some centres undefined), the Ki in assay [2] is 325 nM; in [4], 565 nM; in assay [9], 254 nM. Further, the values for the Selectivity ratio in assay [3] and in assay [5] were 1.7 and 0.8, respectively.
For `Cc1ncc2c(n1)[C@@H]1Oc3c(O)ccc4c3[C@@]13CCN(CC1CC1)[C@H](C4)[C@]3(O)C2`, the results for the Ki in assay [2], in assay [4] and in assay [9] were 22.7 nM, 25 nM and 6 nM, respectively. Further, the Selectivity ratio in [3] came to 1.1; in [5], 0.3. In assay [12] (Mus musculus), this molecule yielded an IC50 of 3 nM. Besides, in assay [10], the Ke came out at 150 nM. For the same molecule, the IC50 ratio in [11] was found to be 7.6.
As to `Oc1ccc2c3c1O[C@H]1c4ncc(-c5ccc(Cl)cc5)cc4C[C@@]4(O)[C@@H](C2)N(CC2CC2)CC[C@]314`, in assay [12], the “Percent inhibition” value worked out at 21%. The same molecule displayed an IC50 in [7] (Cavia porcellus, Ileum) of 163 nM.
For the molecule `Oc1ccc2c3c1O[C@H]1c4ncc(-c5ccccc5)cc4C[C@@]4(O)[C@@H](C2)N(CC2CC2)CC[C@]314`, the Ki in assay [2] turned out to be 0.87 nM; in assay [14], 3.4 nM; in assay [4], 17.6 nM; in assay [9] it was 13.5 nM. The values for the Selectivity ratio in assay [3], in assay [5] and in [8] were 20, 16 and 12, respectively. For the same molecule, the IC50 ratio in [6] worked out at 24.6; in assay [11], 249. Moreover, the “Percent inhibition” value in [12] was 4.7%.
Take `Oc1ccc2c3c1O[C@H]1c4ncnc(-c5ccccc5)c4C[C@@]4(O)[C@@H](C2)N(CC2CC2)CC[C@]314`: the figures for the Ke in [1] and in assay [10] were 204 nM and 300 nM, respectively. Besides, the figures for the Ki in assay [2], in [4] and in [9] were 230 nM, 216 nM and 348 nM, respectively. The results for the Selectivity ratio in assay [3], in [5] and in assay [8] were 0.9, 1.5 and 0.7, respectively. Further, the figures for the IC50 ratio in assay [6] and in [11] were 5.9 and 4.3, respectively. Also, the “Percent inhibition” value is on record as 15.4% in assay [12] and 17% in assay [7].
